This note sets out measurements from publication PMC9366947 (ACS Omega, 2022).

Data set [1] in a line: Oral dose pharmacokinetics. The settings on record: rat; for AUC(0-t) / Kp / Kp at 24 h / Cmax: male, Sprague-Dawley, po, 2 mg/kg; for Kp / Kp at 24 h: brain/plasma; for Cmax (brain): oral 2 mg/kg, Table 1. Format: in vivo, Sprague–Dawley rats. The method, boiled down:
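Adult male Sprague–Dawley rats, cassette dosing by oral gavage at 2.0 mg/kg (0.4 mg/mL in 0.25% methyl cellulose/water), n=3 per time point (15 min, 40 min, 2 h, 6 h, 24 h). Under ketamine/xylazine i.p., blood taken by cardiac puncture and brains collected. Brain homogenised in methanol; plasma and brain extracts cleaned up by solid-phase extraction and quantified by UPLC–MS/MS. Values are means.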

The subject of data set [2] is pentylenetetrazol-induced clonic and tonic convulsions in mice. In words: PTZ seizures after oral dosing in mice. Format: in vivo, C57BL/6N mice. The settings on record: for peak time of efficacy / effect on latency to produce convulsions: 10 mg/kg oral, 70 mg/kg PTZ; for effect on latency to produce convulsions: 2 to 8 h after dosing; for lethality/number tested, 2 h: 2 h pretreatment; for lethality/number tested, 2 h / lethality/number tested, 4 h / lethality/number tested, 8 h: 60 min observation. Put shortly: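 Male C57BL/6N mice dosed orally (1% carboxymethylcellulose, 10 mL/kg). After the pretreatment interval, PTZ 70 mg/kg s.c. in 0.9% NaCl. Lethality and latency to death recorded over 60 min. Deaths compared with the vehicle + PTZ group by Fisher's exact test; n=6–7 per group.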

A short description of data set [3]: Partition coefficient. The settings on record: n-octanol/water, shake flask. It counts as physicochemical. The method, boiled down:
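Miniaturised shake flask. Octanol stock (1000 μg/mL) mixed with presaturated n-octanol and presaturated water, shaken overnight at 500 rpm, then centrifuged 20 min at 16 000 RCF. Both layers read by UV absorbance at 300 nm against calibration curves; run in triplicate.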

Data set [4] is described as follows: Thermodynamic equilibrium solubility in water and other solvents. It counts as physicochemical. The settings on record: spectroscopic method.
The nature of data set [5]: Kinetic. The settings on record: water, 37 °C. Format: physicochemical.
[6] abbreviates: oral, 4 h pretreatment, PTZ 70 mg/kg.
Where [7] appears, read: oral, 8 h pretreatment, PTZ 70 mg/kg.

Marks after values point to notes of the source that are not given here.

In turn, `C#Cc1ccc2c(c1)C(c1ccccn1)=NCc1c(-c3cnco3)ncn1-2` [KRM-II-81, 5-(8-Ethynyl-6-(pyridin-2-yl)-4H-benzo[f]imidazo[1,5-a][1,4]diazepin-3-yl)oxazole] registered an AUC(0-t) in data set [1] (brain) of 2.69 µM·h. In data set [1], the Kp was found to be 0.32, the Kp at 24 h was found to be 0.77 and the “Cmax (brain)” value came to 594.2 nM. In addition, in data set [1] (plasma), the AUC(0-t) was 3.59 µM·h and the Cmax was found to be 1830 nM. For the same compound, in data set [2], the “peak time of efficacy” value is given as “about 2 h” and the “effect on latency to produce convulsions” value is “approximately a doubling of the latency to produce convulsions”. Besides, the “lethality/number tested, 2 h” value in data set [2] (oral, PTZ 70 mg/kg) is 0/6 ^a. For the same compound, in data set [2] (setting [6]), the “lethality/number tested, 4 h” value was 0/6 ^a. For the same compound, in data set [2] (setting [7]), the “lethality/number tested, 8 h” value is listed as 0/6 ^a. The “log P” value in data set [3] worked out at 1.763 ± 0.12.
In the case of `C#Cc1ccc2c(c1)C(c1ccccn1)=NCc1c(-c3cnco3)ncn1-2.Cl` [KRM-II-81·HCl, 2-(8-Ethynyl-3-(oxazol-5-yl)-4H-benzo[f]imidazo[1,5-a][1,4]diazepin-6-yl)pyridin-1-ium Chloride], the “improvement in water solubility, salt form vs free base” value in data set [4] is on record as “Approximately 13 fold”. The “persistence in solution state (supersaturation) vs free base” value in data set [5] is “remain in the solution state for a longer period of time”. Further, in data set [1] (brain), the AUC(0-t) came out at 2.66 µM·h. Also, in data set [1], the Kp is 0.52, the concentration ratio (Kp) at 24 h was 1 and the “Cmax (brain)” value was determined as 689.1 nM. In addition, in data set [1] (plasma), the AUC(0-t) was 2.66 µM·h and the Cmax is 1320 nM. Also, in data set [2], the “peak time of efficacy” value is listed as “about 2 h” and the “effect on latency to produce convulsions” value is “approximately a doubling of the latency to produce convulsions”. Further, in data set [2] (oral, PTZ 70 mg/kg), the “lethality/number tested, 2 h” value was 0/6 ^a. For the same compound, in data set [2] (setting [6]), the “latency to death, 4 h” value came out at 15.68 s and the “lethality/number tested, 4 h” value is 1/6. Also, in data set [2] (setting [7]), the “latency to death, 8 h” value stood at 43.00 s and the “lethality/number tested, 8 h” value is on record as 1/6. Further, the “log P” value in data set [3] turned out to be 0.53 ± 0.06.

Broadly, the AUC(0-t) is exposure summed from dosing to a finite time, without extrapolation to infinity. Read a low AUC(0-t) as less exposure. A word on the Kp: it is tissue or fluid exposure divided by exposure in the circulation. What is called Cmax is the highest concentration seen after dosing. By log P is commonly meant the decadic logarithm of the partition coefficient of the neutral form, usually between octanol and water. A low value points to lower lipophilicity.
